Laboratory results taken from ChEMBL document CHEMBL4033712, “Synthesis and biological evaluation of new C-12(α/β)-(N-) sulfamoyl-phenylamino-14-deoxy-andrographolide derivatives as potent anti-cancer agents” (Bioorg Med Chem Lett, 2017).

Assays:
Type in all cases: functional
[1] = test system: MOLT-4; experiment: Growth inhibition of human MOLT4 cells incubated for 48 hrs by sulforhodamine B assay; conditions: MOLT-4, 48 h
In short: (§1)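 NCI-60 five-dose screen at 0.01, 0.1, 1, 10 and 100 µM, 48 h incubation, sulforhodamine B end point. GI50 (50% decrease in net growth), TGI (total growth inhibition) and LC50 (net 50% loss of initial cells) taken from log concentration versus % growth inhibition curves.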

[2] = test system: A549; experiment: Growth inhibition of human A549/ATCC cells incubated for 48 hrs by sulforhodamine B assay; conditions: A549, 48 h; in short: as §1
[3] = test system: HOP-62; experiment: Growth inhibition of human HOP62 cells incubated for 48 hrs by sulforhodamine B assay; conditions: HOP-62, 48 h; in short: as §1
[4] = test system: HOP-92; experiment: Growth inhibition of human HOP92 cells incubated for 48 hrs by sulforhodamine B assay; conditions: HOP-92, 48 h; in short: as §1
[5] = test system: NCI-H226; experiment: Growth inhibition of human NCI-H226 cells incubated for 48 hrs by sulforhodamine B assay; conditions: NCI-H226, 48 h; in short: as §1
[6] = test system: NCI-H23; experiment: Growth inhibition of human NCI-H23 cells incubated for 48 hrs by sulforhodamine B assay; conditions: NCI-H23, 48 h; in short: as §1
[7] = test system: NCI-H322M; experiment: Growth inhibition of human NCI-H322M cells incubated for 48 hrs by sulforhodamine B assay; in short: as §1
[8] = test system: NCI-H460; experiment: Growth inhibition of human NCI-H460 cells incubated for 48 hrs by sulforhodamine B assay; conditions: NCI-H460, 48 h; in short: as §1
[9] = test system: NCI-H522; experiment: Growth inhibition of human NCI-H522 cells incubated for 48 hrs by sulforhodamine B assay; conditions: NCI-H522, 48 h; in short: as §1
[10] = test system: COLO 205; experiment: Growth inhibition of human COLO205 cells incubated for 48 hrs by sulforhodamine B assay; conditions: COLO 205, 48 h; in short: as §1
[11] = test system: HT-29; experiment: Growth inhibition of human HT-29 cells incubated for 48 hrs by sulforhodamine B assay; conditions: HT-29, 48 h; in short: as §1
[12] = test system: SF-268; experiment: Growth inhibition of human SF268 cells incubated for 48 hrs by sulforhodamine B assay; conditions: SF-268, 48 h
In short: (§2)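 NCI 60 human tumour cell line panel, five-dose study at 0.01, 0.1, 1, 10 and 100 µM, 48 h incubation. Sulforhodamine B protein-binding dye end point. GI50 (50% decrease in net cell growth), TGI (total growth inhibition) and LC50 (net 50% loss of initial cells) read from log concentration versus % growth inhibition curves.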

[13] = test system: U-251; experiment: Growth inhibition of human U251 cells incubated for 48 hrs by sulforhodamine B assay; conditions: U-251, 48 h; in short: as §2
[14] = test system: SK-MEL-28; experiment: Growth inhibition of human SK-MEL-28 cells incubated for 48 hrs by sulforhodamine B assay; conditions: SK-MEL-28, 48 h; in short: as §2
[15] = test system: UACC-257; experiment: Growth inhibition of human UACC257 cells incubated for 48 hrs by sulforhodamine B assay; conditions: UACC-257, 48 h; in short: as §2
[16] = test system: IGROV-1; experiment: Growth inhibition of human IGROV1 cells incubated for 48 hrs by sulforhodamine B assay; conditions: IGROV-1, 48 h; in short: as §1
[17] = test system: OVCAR-3; experiment: Growth inhibition of human OVCAR3 cells incubated for 48 hrs by sulforhodamine B assay; conditions: OVCAR-3, 48 h; in short: as §1
[18] = test system: OVCAR-4; experiment: Growth inhibition of human OVCAR4 cells incubated for 48 hrs by sulforhodamine B assay; conditions: OVCAR-4, 48 h; in short: as §1
[19] = test system: OVCAR-5; experiment: Growth inhibition of human OVCAR5 cells incubated for 48 hrs by sulforhodamine B assay; conditions: OVCAR-5, 48 h; in short: as §1
[20] = test system: NCI/ADR-RES; experiment: Growth inhibition of human NCI/ADR-RES cells incubated for 48 hrs by sulforhodamine B assay; in short: as §1
[21] = test system: SK-OV-3; experiment: Growth inhibition of human SKOV3 cells incubated for 48 hrs by sulforhodamine B assay; conditions: SK-OV-3, 48 h; in short: as §2
[22] = test system: 786-0; experiment: Growth inhibition of human 786-0 cells incubated for 48 hrs by sulforhodamine B assay; conditions: 786-0, 48 h; in short: as §1
[23] = test system: TK-10; experiment: Growth inhibition of human TK10 cells incubated for 48 hrs by sulforhodamine B assay; conditions: TK-10, 48 h; in short: as §2
[24] = test system: UO-31; experiment: Growth inhibition of human UO31 cells incubated for 48 hrs by sulforhodamine B assay; conditions: UO-31, 48 h; in short: as §2
[25] = test system: Hs-578T; experiment: Growth inhibition of human Hs 578T cells incubated for 48 hrs by sulforhodamine B assay; in short: as §1
[26] = test system: MDA-MB-468; experiment: Growth inhibition of human MDA-MB-468 cells incubated for 48 hrs by sulforhodamine B assay; conditions: MDA-MB-468, 48 h; in short: as §1
[27] = test system: HOP-92; experiment: Anticancer activity against human HOP92 cells assessed as cell growth at 10 uM after 48 hrs by sulforhodamine B assay relative to control; conditions: HOP-92, 48 h, read-out: Activity
In short: (§3)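 Single-dose NCI-60 panel screen: compound added at 10 µM and the culture incubated 48 h. The end point was read by protein staining with sulforhodamine B. The value is percent growth of treated cells relative to untreated control cells, reported as a mean graph across the panel.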

[28] = test system: SNB-19; experiment: Anticancer activity against human SNB19 cells assessed as cell growth at 10 uM after 48 hrs by sulforhodamine B assay relative to control; conditions: SNB-19, 48 h, read-out: Activity; in short: as §3
[29] = read-out: LC50 (the source's name)

C=C1CC[C@@H]2[C@](C)(COC(C)=O)[C@H](OC(C)=O)CC[C@@]2(C)[C@H]1CC(Nc1ccc(S(=O)(=O)Nc2nccc(C)n2)cc1)C1=CCOC1=O (stereo not given in full)
GI50 [1]: 3.22 µM | TGI [1]: 17.9 µM | CC50 [1, 29]: > 100 µM | GI50 [2]: 8.19 µM | TGI [2]: 21.9 µM | CC50 [2, 29]: 52.2 µM | GI50 [3]: 10.3 µM | TGI [3]: 22.5 µM | CC50 [3, 29]: 49.3 µM | GI50 [4]: 6.24 µM | TGI [4]: 18.9 µM | CC50 [4, 29]: 44.5 µM | GI50 [5]: 2.33 µM | TGI [5]: 5.91 µM | CC50 [5, 29]: > 100 µM | GI50 [6]: 3.78 µM | TGI [6]: 16 µM | CC50 [6, 29]: 50.6 µM | GI50 [7]: 11.3 µM | TGI [7]: 23.9 µM | CC50 [7, 29]: 50.7 µM | GI50 [8]: 4.88 µM | TGI [8]: 18.3 µM | CC50 [8, 29]: 53.9 µM | GI50 [9]: 1.26 µM | TGI [9]: 3.1 µM | CC50 [9, 29]: 7.62 µM | GI50 [10]: 2.09 µM | TGI [10]: 4.66 µM | CC50 [10, 29]: 11.9 µM | GI50 [11]: 2.02 µM | TGI [11]: 4.24 µM | CC50 [11, 29]: 8.93 µM | GI50 [12]: 6.19 µM | TGI [12]: 20.9 µM | CC50 [12, 29]: 54.2 µM | GI50 [13]: 3.17 µM | TGI [13]: 10.7 µM | CC50 [13, 29]: 33.3 µM | GI50 [14]: 2.83 µM | LC50 (50% net cell kill) [14]: 36.3 µM | TGI [14]: 10.1 µM | GI50 [15]: 4.8 µM | TGI [15]: 16.4 µM | CC50 [15, 29]: 42.8 µM | GI50 [16]: 3.62 µM | TGI [16]: 13.6 µM | CC50 [16, 29]: 45.5 µM | GI50 [17]: 1.76 µM | TGI [17]: 3.36 µM | CC50 [17, 29]: 6.43 µM | GI50 [18]: 4.37 µM | LC50 [18]: 41.4 µM | TGI [18]: 15.8 µM | GI50 [19]: 3.86 µM | LC50 (concentration causing net 50% loss of initial cells) [19]: 42.2 µM | TGI [19]: 12.8 µM | GI50 [20]: 2.94 µM | LC50 (concentration giving net 50% loss of initial cells) [20]: > 100 µM | TGI [20]: 13.5 µM | GI50 [21]: 12.7 µM | TGI [21]: 25.3 µM | CC50 [21, 29]: 50.3 µM | GI50 [22]: 2.27 µM | LC50 (concentration giving net 50% loss of initial cells) [22]: 13.8 µM | TGI [22]: 5.06 µM | GI50 [23]: 4.94 µM | TGI [23]: 15.8 µM | CC50 [23, 29]: 40.4 µM | GI50 [24]: 2.91 µM | LC50 (concentration giving net 50% loss of initial cells) [24]: 33.3 µM | TGI [24]: 10.6 µM | GI50 [25]: 6.65 µM | LC50 [25]: > 100 µM | TGI [25]: 43 µM | GI50 [26]: 1.99 µM | TGI [26]: 4.3 µM | CC50 [26, 29]: 9.3 µM | growth at 10 µM [27]: 71.6% | growth at 10 µM [28]: 53.6%
